These results are taken from ChEMBL document CHEMBL2331334, “Hybrid furoxanyl N-acylhydrazone derivatives as hits for the development of neglected diseases drug candidates” (Eur J Med Chem, 2013).

SMILES strings stand for the structures. In brackets after ≈: the same amount, converted by molar mass.

Data set [1] is described as follows: Selectivity index, ratio of IC50 for mouse J774.1 cells to IC50 for axenic amastigote stage of Leishmania amazonensis MHOM/BR/76/LTB-012. Type of data set: toxicity. Particulars: read-out: Ratio IC50; call rule not given here.
Data set [2] can be described thus: Cytotoxicity against mouse J774.1 cells assessed as cell viability after 72 hrs by MTT assay. The settings on record: J774.1, 72 h. Type of data set: cell-based. (In general: Formazan colour is commonly taken as a measure of viable cells.)
A short description of data set [3]: Selectivity index, ratio of IC50 for african green monkey Vero cells to IC50 for amastigote stage of Trypanosoma cruzi Tulahuen C4. The format is toxicity, cell-based. Particulars: read-out: Ratio IC50.
Data set [4] deals with Trypanosoma cruzi. As to the kind of experiment: Trypanosomicidal activity against axenic epimastigote stage of Trypanosoma cruzi Tulahuen 2 assessed as growth inhibition. Type of data set: functional, organism-based. In outline: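 Tulahuen 2 epimastigotes grown axenically at 28 °C in BHI-tryptose with 5% FCS, harvested late log phase, 3×10^6/mL in 24-well plates. Compound added from DMSO stock (≤1% DMSO). Growth as A590 at day 0 and day 5; % inhibition from blank-corrected absorbances; ID50 = concentration halving absorbance relative to untreated controls.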

Data set [5] is described as follows: Selectivity index, ratio of IC50 for mouse J774.1 cells to IC50 for amastigote stage of Trypanosoma cruzi Tulahuen C4. The format is toxicity. Particulars: read-out: Ratio IC50.
The subject of data set [6] is Trypanosoma cruzi. As to the kind of experiment: Trypanosomicidal activity against amastigote stage of Trypanosoma cruzi Tulahuen C4 transfected with beta-D-galactosidase infected in african green monkey Vero cells assessed as growth inhibition incubated 5 days prior to beta-D-galactopyranoside addition measured after 4 to 5 hrs by colorimetric assay. Type of data set: functional, organism-based. In outline:
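VERO monolayer in phenol red-free RPMI 1640 with 10% FCS, infected with 5×10^4 LacZ-transfected Tulahuen C4 trypomastigotes/well, 24 h at 37 °C, 5% CO2. Compounds added for 5 days. CPRG substrate added, 4–5 h at 37 °C, A570. Actives (>50% inhibition) retested in duplicate at 10.0–0.16; IC50 by logarithmic regression versus untreated control.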

Data set [7] can be described thus: Selectivity index, ratio of IC50 for mouse J774.1 cells to MIC for Mycobacterium tuberculosis H37Rv. Type of data set: functional. A digest of the protocol:
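Cytotoxicity: J774.1 macrophages in DMEM with 4 mM L-glutamine and 10% heat-inactivated FCS, seeded at 5 × 10^4/well, attached 48 h at 37 °C, 5% CO2. Exposed 48 h to 12.5–400.0 µM compound or vehicle. MTT at 0.1 mg/mL final for 3 h, formazan dissolved in DMSO/glycine buffer pH 10.5, A560 read. IC50 by linear regression, divided by the MIC against the same MTB strain.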

Data set [8] in a line: Cytotoxicity against mouse J774.1 cells assessed as cell viability after 48 hrs by MTT assay. Type of data set: cell-based. The settings on record: J774.1, 48 h. In outline:
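J774.1 macrophages in DMEM with 4 mM L-glutamine and 10% heat-inactivated FCS, 5×10^4 cells/well, attached 48 h at 37 °C, 5% CO2. Exposed 48 h to compounds (12.5–400.0 µM) or vehicle. MTT 0.1 mg/mL final, 3 h at 37 °C; formazan dissolved in DMSO/glycine buffer pH 10.5, A560. IC50 by linear regression versus solvent control.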

The test system of data set [9] is Mycobacterium tuberculosis. As to the kind of experiment: Antimycobacterial activity against Mycobacterium tuberculosis H37Rv assessed as growth inhibition after 5 days by MTT assay. Type of data set: functional. The settings on record: 120 h. A digest of the protocol: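 MTB inoculum made from 20–30-day slant growth in Tween 80/0.2% BSA, adjusted to McFarland No. 1, then diluted in 7H9GC broth (Middlebrook 7H9, glycerol, Casitone, OADC). Final inoculum about 1.2 × 10^6 CFU/mL. Compounds taken from DMSO stock to final 0.4–25 in broth, with a DMSO control. Plates run 5 days at 37 °C, then tetrazolium (MTT)–Tween 80 added for a further 24 h at 37 °C. Read-out is MIC.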

In the next data set the test system is Plasma. As to the kind of experiment: Metabolic stability in human plasma at pH 3 at 40 uM after 3 hrs. The settings on record: pH 3, 3 h. Type of data set: ADME, cell-free.
Data set [10] can be described thus: Aqueous stability of the compound in Tris.HCl buffer at pH 7.4 at 1 mM after 24 hrs by spectrophotometric analysis. Type of data set: physicochemical. The settings on record: pH 7.4, 24 h, 1000 µM. In outline:
(§1)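 Compound from DMSO stock, 1 mM final in aqueous buffer (KCl·HCl pH 2, acetate pH 5, Tris·HCl pH 7.4 or 8.3), incubated 37 °C for 24 h. Absorbance spectrum 250–450 nm compared with a freshly prepared, unincubated solution. TLC of ethyl acetate extracts to confirm or exclude decomposition products.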

The nature of data set [11]: Aqueous stability of the compound in Tris.HCl buffer at pH 8.3 at 1 mM after 24 hrs by spectrophotometric analysis. The settings on record: pH 8.3, 24 h, 1000 µM. Type of data set: physicochemical. A digest of the protocol: as §1
Data set [12] can be described thus: Aqueous stability of the compound in acetate buffer at pH 5 at 1 mM after 24 hrs by spectrophotometric analysis. Type of data set: physicochemical. Particulars: pH 5, 24 h, 1000 µM. In outline: as §1
Data set [13] is described as follows: Aqueous stability of the compound in KCl.HCl buffer at pH 2 at 1 mM after 24 hrs by spectrophotometric analysis. The format is physicochemical. The settings on record: pH 2, 24 h, 1000 µM. A digest of the protocol: as §1
Data set [14] has as its system Salmonella typhimurium. As to the kind of experiment: Mutagenicity in Salmonella typhimurium TA98 at 4.9 to 400 ug/plate in presence of S9 fraction. Type of data set: toxicity, organism-based. The settings on record: salmonella enterica subsp. enterica serovar typhimurium. In outline:
(§2)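 Direct plate incorporation with S. typhimurium TA98 on minimal glucose agar (Vogel-Bonner E, 40% glucose). Compounds in DMSO assayed in triplicate at doses starting from the highest non-toxic dose, with or without Aroclor-treated mouse liver S9. Controls: DMSO, 4-nitro-o-phenylenediamine (−S9), 2-aminofluorene (+S9). Revertants counted manually; mutagenic if ≥2× negative control at two consecutive doses.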

Data set [15] relates to Salmonella typhimurium. As to the kind of experiment: Mutagenicity in Salmonella typhimurium TA98 at 4.9 to 400 ug/plate in absence of S9 fraction. Particulars: salmonella enterica subsp. enterica serovar typhimurium. The format is toxicity, organism-based. A digest of the protocol: as §2
For data set [16], the system named is Salmonella typhimurium. Kind of data set: Mutagenicity in Salmonella typhimurium TA98 at 150 ug/plate in presence of S9 fraction. Particulars: salmonella enterica subsp. enterica serovar typhimurium. Type of data set: toxicity, organism-based. A digest of the protocol: as §2
For data set [17], the system named is Salmonella typhimurium. As to the kind of experiment: Mutagenicity in Salmonella typhimurium TA98 at 150 ug/plate in absence of S9 fraction. Particulars: salmonella enterica subsp. enterica serovar typhimurium. The format is toxicity, organism-based. In outline: as §2

For the compound `C[C@@H]1[C@H](O)[C@@H](C)/C=C/C=C/C=C/C=C/C=C/C=C/C=C/[C@H](O[C@@H]2O[C@H](C)[C@@H](O)[C@H](N)[C@@H]2O)C[C@@H]2O[C@](O)(C[C@@H](O)C[C@@H](O)[C@H](O)CC[C@@H](O)C[C@@H](O)CC(=O)O[C@H]1C)C[C@H](O)[C@H]2C(=O)O` [AMPHOTERICIN B], in data set [1], the selectivity ratio came out at 4.7. The IC50 (in general, the concentration that inhibits the measured activity by half) in [2] was found to be 0.52 µM.
For the compound `O=C(N/N=C/c1c(-c2ccccc2)no[n+]1[O-])c1ccncc1`, the selectivity ratio in data set [3] was 2.5; in data set [5], greater than 63. In addition, the figures for the IC50 (in the data set on Trypanosoma cruzi [4]; with Trypanosoma cruzi [6]; in data set [8]) were 11 µM, 6.4 µM and greater than 400 µM, respectively. In data set [7], the “Selectivity Index” value is given as greater than 667. Also, the MIC – broadly, the least concentration at which growth counts as inhibited – in data set [9] amounted to 0.6 µM (≈ 0.186 µg/mL). The Stability entry (in the data set with Plasma; in data set [10]; in data set [11]; in [12]; in data set [13]) was “Stable” in each case. Further, the Activity result in the data set on Salmonella typhimurium [14] and in the data set on Salmonella typhimurium [15] was “Non-toxic” in each case.
On to `O=C(N/N=C/c1ccc2no[n+]([O-])c2c1)c1ccncc1`, for which the values for the selectivity ratio in data set [3] and in data set [5] were 2.5 and 24, respectively. Besides, the figures for the IC50 (in the data set with Trypanosoma cruzi [4]; in the data set with Trypanosoma cruzi [6]; in data set [8]) were 33.4 µM, 5.6 µM and 135 µM, respectively. Moreover, in data set [7], the “Selectivity Index” value worked out at 385. The MIC in [9] is 0.35 µM (≈ 0.0991 µg/mL). The Stability result (with Plasma; in data set [10]; in [11]; in [12]; in data set [13]) was “Stable” throughout. The Activity result with Salmonella typhimurium [16] and in the data set on Salmonella typhimurium [17] was “Toxic” in each case.
